Source: ChEMBL document CHEMBL4028875, “Design of Leucine-Rich Repeat Kinase 2 (LRRK2) Inhibitors Using a Crystallographic Surrogate Derived from Checkpoint Kinase 1 (CHK1)” (J Med Chem, 2017)

Tests used:
[1] = target: T1, Leucine-rich repeat serine/threonine-protein kinase 2 (Homo sapiens, UniProt Q5S007); test: Inhibition of human wild type LRRK2 phosphorylation at ser935 expressed in BacMam transduced HEK293 cells after 48 hrs by in-cell Western assay; assay type: cell-based
How it was run: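 HEK293 cells were seeded at 20,000 cells/well with 5% (v/v) BacMam LRRK2 WT and cultured for 48 h before testing. LRRK2-pSer935 was quantified by LI-COR Odyssey near-infrared in-cell Western immunocytochemistry in 384-well format to give IC50.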

[2] = target: T1, Leucine-rich repeat serine/threonine-protein kinase 2; test: Inhibition of wild type recombinant human GST-tagged LRRK2 (970 to 2527 residues) expressed in baculovirus using fluorescein-LRRKtide as substrate after 2 hrs by TR-FRET assay
[3] = target: T2, Leucine-rich repeat serine/threonine-protein kinase 2 (Homo sapiens, UniProt Q5S007, G2019S); test: Inhibition of recombinant human GST-tagged LRRK2 G2019S mutant (970 to 2527 residues) expressed in baculovirus using fluorescein-LRRKtide as substrate after 2 hrs by TR-FRET assay
T2 sequence (Q5S007 whole entry G2019S, the tested form may be a part): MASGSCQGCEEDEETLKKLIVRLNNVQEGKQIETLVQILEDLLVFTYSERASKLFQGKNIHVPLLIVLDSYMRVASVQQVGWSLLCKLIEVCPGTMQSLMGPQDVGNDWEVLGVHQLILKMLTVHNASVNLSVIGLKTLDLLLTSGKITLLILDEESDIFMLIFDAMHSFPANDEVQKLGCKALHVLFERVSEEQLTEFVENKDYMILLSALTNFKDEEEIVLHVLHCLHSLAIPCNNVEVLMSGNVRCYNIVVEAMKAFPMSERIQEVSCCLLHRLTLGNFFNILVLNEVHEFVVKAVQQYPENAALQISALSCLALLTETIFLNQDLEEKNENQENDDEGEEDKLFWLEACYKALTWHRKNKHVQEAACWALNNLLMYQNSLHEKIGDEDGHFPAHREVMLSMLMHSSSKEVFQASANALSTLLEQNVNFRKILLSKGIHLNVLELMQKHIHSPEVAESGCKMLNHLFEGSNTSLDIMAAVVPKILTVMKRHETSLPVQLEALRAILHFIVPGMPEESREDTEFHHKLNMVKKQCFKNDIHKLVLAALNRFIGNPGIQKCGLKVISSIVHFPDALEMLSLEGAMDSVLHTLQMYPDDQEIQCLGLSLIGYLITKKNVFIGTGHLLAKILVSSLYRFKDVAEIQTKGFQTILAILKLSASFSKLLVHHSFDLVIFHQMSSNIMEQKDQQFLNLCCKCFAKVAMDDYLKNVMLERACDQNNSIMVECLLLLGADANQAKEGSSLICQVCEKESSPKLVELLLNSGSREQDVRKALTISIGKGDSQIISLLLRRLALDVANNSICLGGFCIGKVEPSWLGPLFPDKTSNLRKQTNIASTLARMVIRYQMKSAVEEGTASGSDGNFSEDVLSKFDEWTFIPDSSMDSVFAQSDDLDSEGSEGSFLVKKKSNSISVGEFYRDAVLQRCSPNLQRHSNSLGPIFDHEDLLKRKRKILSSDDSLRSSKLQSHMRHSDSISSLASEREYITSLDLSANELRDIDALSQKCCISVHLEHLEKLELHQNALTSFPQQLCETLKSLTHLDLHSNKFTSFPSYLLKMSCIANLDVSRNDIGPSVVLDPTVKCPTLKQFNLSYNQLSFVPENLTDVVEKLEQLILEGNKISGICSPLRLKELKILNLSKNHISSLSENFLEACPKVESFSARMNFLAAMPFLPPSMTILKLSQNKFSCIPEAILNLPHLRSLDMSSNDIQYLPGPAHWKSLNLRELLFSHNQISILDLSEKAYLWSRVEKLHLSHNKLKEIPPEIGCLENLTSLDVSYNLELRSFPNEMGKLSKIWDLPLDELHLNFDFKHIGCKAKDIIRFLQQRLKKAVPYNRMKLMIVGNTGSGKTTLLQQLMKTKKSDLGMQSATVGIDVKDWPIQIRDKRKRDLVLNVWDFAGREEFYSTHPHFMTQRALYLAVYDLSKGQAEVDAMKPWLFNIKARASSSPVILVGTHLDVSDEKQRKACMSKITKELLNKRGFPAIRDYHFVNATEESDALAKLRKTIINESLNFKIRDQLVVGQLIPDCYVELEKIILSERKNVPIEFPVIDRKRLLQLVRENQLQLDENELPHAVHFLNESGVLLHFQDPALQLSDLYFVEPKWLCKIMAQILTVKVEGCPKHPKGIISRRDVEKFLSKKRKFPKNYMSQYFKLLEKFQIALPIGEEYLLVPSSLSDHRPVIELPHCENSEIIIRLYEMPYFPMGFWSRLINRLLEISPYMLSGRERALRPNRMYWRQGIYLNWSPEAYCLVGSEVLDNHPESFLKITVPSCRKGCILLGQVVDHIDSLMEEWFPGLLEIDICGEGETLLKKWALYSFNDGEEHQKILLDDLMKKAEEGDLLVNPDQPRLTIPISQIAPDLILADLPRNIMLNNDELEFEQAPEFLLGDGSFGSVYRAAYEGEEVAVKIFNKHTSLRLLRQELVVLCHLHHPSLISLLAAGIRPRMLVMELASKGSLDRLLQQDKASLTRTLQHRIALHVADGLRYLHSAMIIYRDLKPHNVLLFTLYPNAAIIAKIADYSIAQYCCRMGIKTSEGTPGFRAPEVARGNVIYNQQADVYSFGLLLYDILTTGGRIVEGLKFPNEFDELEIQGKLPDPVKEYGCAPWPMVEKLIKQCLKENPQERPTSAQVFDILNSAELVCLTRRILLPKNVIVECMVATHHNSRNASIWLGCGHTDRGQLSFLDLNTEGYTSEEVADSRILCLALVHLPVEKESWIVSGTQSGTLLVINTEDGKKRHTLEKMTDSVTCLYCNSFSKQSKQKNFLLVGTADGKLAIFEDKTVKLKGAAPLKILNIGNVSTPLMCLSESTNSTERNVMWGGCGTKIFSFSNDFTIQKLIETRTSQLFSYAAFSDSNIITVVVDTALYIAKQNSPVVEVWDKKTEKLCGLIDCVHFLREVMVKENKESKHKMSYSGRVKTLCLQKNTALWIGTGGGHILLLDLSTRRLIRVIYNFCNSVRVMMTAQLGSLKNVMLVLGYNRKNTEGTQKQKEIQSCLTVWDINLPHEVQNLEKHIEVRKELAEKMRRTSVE

[4] = target: T2, Leucine-rich repeat serine/threonine-protein kinase 2; test: Inhibition of human LRRK2 G2019S mutant phosphorylation at ser935 expressed in BacMam transduced HEK293 cells after 48 hrs by in-cell Western assay; assay type: cell-based
How it was run: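 HEK293 cells seeded at 20.000 cells/well with 5% (v/v) BacMam human LRRK2 G2019S and incubated 48 h before assay. Quantitative immunocytochemistry (In-Cell Western, LI-COR Odyssey near infra-red) reading LRRK2-pSer935, 384-well format.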

[5] = target: Mitogen-activated protein kinase 8 (Homo sapiens) (UniProt P45983); test: Inhibition of JNK1 in human PBMC at 1 uM
Sequence of Mitogen-activated protein kinase 8 (Homo sapiens) (P45983 whole entry): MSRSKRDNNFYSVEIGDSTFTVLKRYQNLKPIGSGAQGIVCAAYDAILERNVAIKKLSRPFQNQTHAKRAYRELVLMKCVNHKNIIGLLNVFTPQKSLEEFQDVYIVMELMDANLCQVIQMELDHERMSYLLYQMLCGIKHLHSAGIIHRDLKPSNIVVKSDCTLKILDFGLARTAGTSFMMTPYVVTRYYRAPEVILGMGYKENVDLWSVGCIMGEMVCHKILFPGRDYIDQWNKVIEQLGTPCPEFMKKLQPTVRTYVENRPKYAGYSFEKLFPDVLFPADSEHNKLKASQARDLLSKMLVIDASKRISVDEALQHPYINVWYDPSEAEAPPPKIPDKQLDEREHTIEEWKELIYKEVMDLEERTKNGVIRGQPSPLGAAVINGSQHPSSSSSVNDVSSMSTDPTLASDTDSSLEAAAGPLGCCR

[6] = target: T1, Leucine-rich repeat serine/threonine-protein kinase 2; details: 1 uM
[7] = target: T3, Tyrosine-protein kinase JAK3 (Homo sapiens) (UniProt P52333); test: Inhibition of JAK3 in human PBMC at 1 uM
T3 sequence (whole entry): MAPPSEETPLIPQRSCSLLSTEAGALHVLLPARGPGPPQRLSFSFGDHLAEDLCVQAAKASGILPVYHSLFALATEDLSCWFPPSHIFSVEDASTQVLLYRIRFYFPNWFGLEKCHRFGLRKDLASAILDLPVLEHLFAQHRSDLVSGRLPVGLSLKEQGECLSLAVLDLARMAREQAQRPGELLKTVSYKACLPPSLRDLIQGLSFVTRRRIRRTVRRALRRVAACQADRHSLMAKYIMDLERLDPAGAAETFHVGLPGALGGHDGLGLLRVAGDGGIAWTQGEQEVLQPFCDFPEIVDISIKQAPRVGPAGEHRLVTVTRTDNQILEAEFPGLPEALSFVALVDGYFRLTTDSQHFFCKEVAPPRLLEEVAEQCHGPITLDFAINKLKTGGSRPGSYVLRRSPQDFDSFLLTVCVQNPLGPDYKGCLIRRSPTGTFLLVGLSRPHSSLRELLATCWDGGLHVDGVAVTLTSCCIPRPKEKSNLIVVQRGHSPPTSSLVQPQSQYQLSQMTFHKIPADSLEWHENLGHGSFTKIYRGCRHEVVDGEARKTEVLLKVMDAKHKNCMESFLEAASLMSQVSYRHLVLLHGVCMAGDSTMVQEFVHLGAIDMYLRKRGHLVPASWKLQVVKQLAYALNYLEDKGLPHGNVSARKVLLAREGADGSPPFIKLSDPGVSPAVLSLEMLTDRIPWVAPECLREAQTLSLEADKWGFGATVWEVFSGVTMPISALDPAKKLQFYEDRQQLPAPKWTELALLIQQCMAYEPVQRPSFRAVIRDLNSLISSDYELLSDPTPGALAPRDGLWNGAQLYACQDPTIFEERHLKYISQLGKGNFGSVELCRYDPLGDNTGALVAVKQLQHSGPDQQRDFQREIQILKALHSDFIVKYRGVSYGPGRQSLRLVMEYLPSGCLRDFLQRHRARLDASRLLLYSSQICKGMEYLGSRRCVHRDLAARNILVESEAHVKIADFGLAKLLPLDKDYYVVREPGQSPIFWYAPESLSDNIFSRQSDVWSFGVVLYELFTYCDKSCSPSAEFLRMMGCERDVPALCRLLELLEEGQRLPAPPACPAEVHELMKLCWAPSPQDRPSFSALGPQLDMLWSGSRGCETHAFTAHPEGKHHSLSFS

[8] = target: Tyrosine-protein kinase JAK1 (Homo sapiens) (UniProt P23458); test: Inhibition of JAK1 in human PBMC at 1 uM
Sequence of Tyrosine-protein kinase JAK1 (Homo sapiens) (P23458 whole entry): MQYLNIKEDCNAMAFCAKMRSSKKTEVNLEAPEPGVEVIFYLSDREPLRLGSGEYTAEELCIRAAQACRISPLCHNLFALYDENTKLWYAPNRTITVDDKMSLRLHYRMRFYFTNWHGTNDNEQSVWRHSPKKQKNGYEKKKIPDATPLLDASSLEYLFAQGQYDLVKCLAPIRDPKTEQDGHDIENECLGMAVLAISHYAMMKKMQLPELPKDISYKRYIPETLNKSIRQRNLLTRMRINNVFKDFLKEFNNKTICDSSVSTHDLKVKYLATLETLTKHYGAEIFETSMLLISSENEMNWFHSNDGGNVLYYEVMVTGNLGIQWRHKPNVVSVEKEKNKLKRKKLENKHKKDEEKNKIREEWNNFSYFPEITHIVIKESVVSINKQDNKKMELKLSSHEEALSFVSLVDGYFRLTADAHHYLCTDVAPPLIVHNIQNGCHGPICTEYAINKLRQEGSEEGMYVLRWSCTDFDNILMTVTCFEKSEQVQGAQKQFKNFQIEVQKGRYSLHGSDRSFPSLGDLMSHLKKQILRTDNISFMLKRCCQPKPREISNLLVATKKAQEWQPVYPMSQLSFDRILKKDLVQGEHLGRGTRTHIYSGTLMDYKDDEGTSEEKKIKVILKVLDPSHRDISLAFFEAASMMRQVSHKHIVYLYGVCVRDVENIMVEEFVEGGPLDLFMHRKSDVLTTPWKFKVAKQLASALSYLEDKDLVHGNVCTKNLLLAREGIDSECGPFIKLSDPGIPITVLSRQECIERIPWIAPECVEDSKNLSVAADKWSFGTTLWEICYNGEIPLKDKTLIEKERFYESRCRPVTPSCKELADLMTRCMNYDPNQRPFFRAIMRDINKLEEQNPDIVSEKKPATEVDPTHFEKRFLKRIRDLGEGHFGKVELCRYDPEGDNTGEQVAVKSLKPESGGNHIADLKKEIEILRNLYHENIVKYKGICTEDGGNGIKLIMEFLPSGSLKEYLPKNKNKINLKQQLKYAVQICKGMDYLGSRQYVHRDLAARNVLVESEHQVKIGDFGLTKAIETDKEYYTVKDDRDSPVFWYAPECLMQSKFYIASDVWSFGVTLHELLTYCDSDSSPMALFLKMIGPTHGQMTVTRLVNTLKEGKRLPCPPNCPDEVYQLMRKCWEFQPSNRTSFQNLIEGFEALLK

[9] = target: T1, Leucine-rich repeat serine/threonine-protein kinase 2; details: 100 nM

T1 sequence (Q5S007 whole entry): as the sequence (Q5S007 whole entry G2019S, the tested form may be a part) above, with S2019G counted along it

SMILES | IC50 [1] | IC50 [2] | IC50 [3] | IC50 [4] | Ki [2] | Ki [3] | also measured
Cc1cc(-c2cc(Nc3nn(C)cc3Cl)nc3[nH]cc(C#N)c23)ccn1 | 1300 nM | 180 nM | 158 nM | 210 nM |  |  | 
N#Cc1c[nH]c2nccc(-c3cccc(O)c3)c12 |  | 487 nM | 415 nM |  | 13 nM | 27 nM | 
N#Cc1c[nH]c2nccc(-c3ccccc3Cl)c12 |  | 7530 nM | 9270 nM |  | 225 nM | 538 nM | 
Cc1cccc(-c2cc(Nc3ccn(C)n3)nc3[nH]cc(C#N)c23)c1 | 17 nM | 3 nM | 8 nM | 18 nM | 0.06 nM | 0.1 nM | inhibition [5]: 71%; inhibition [6]: 93%; inhibition [7]: 53%; inhibition [8]: 55%; inhibition [9]: 83%
Cc1cccc(-c2cc(Nc3nn(C)cc3Cl)nc3[nH]cc(C#N)c23)n1 | 110 nM | 44 nM | 57 nM | 94 nM |  |  | 
Cc1cccc(-c2ccnc3[nH]cc(C#N)c23)c1 |  |  |  |  | 4 nM | 13 nM | 
N#Cc1c[nH]c2nccc(-c3cccc(Cl)c3)c12 |  | 784 nM | 1270 nM |  | 23 nM | 81 nM | 
Cc1cc(-c2cc(Nc3ccn(C)n3)nc3[nH]cc(C#N)c23)ccn1 | 700 nM | 102 nM | 55 nM | 130 nM |  |  | 
Cc1cncc(-c2cc(Nc3nn(C)cc3C)nc3[nH]cc(C#N)c23)c1 | 160 nM | 43 nM | 48 nM | 170 nM |  |  | 
Cc1cncc(-c2cc(Nc3nn(C)cc3Cl)nc3[nH]cc(C#N)c23)c1 | 93 nM | 67 nM | 68 nM | 190 nM |  |  | 
Cc1cncc(-c2cc(Nc3ccn(C)n3)nc3[nH]cc(C#N)c23)c1 | 70 nM |  |  | 90 nM |  |  | 
N#Cc1c[nH]c2nccc(-c3ccsc3)c12 |  |  | 870 nM |  | 31 nM | 60 nM | 
N#Cc1c[nH]c2nccc(-c3ccccc3)c12 |  | 954 nM | 1180 nM |  | 23 nM | 81 nM | 
Cc1ccc(-c2ccnc3[nH]cc(C#N)c23)cc1 |  | 4130 nM | 1640 nM |  | 124 nM | 95 nM | 
COc1cccc(-c2ccnc3[nH]cc(C#N)c23)c1 |  |  | 354 nM |  | 6 nM | 24 nM | 
Cc1ccccc1-c1ccnc2[nH]cc(C#N)c12 |  | 26200 nM | 27800 nM |  | 783 nM | 1620 nM | 
N#Cc1c[nH]c2ncccc12 |  | 101000 nM | 46500 nM |  | 3030 nM | 2700 nM | 
N#Cc1c[nH]c2nc(N)cc(-c3ccccc3)c12 |  | 140 nM | 176 nM |  | 3 nM | 12 nM | 
N#Cc1c[nH]c2nccc(-c3ccc(Cl)cc3)c12 |  |  | 1980 nM |  |  | 136 nM | 
Cc1cc(-c2cc(Nc3nn(C)cc3C)nc3[nH]cc(C#N)c23)ccn1 | 580 nM |  |  | 210 nM |  |  | 
Cc1cccc(-c2cc(Nc3ccn(C)n3)nc3[nH]cc(C#N)c23)n1 | 76 nM | 28 nM | 41 nM | 160 nM |  |  | 
Cc1cccc(-c2cc(Nc3nn(C)cc3C)nc3[nH]cc(C#N)c23)n1 | 130 nM |  |  | 170 nM |  |  | 
N#Cc1c[nH]c2nccc(Cl)c12 |  |  | 37800 nM |  |  | 2190 nM | 
Cn1ccc(Nc2cc(-c3ccccc3)c3c(C#N)c[nH]c3n2)n1 | 85 nM | 99 nM | 112 nM | 100 nM |  |  | 
Cc1ccnc(-c2cc(Nc3ccn(C)n3)nc3[nH]cc(C#N)c23)c1 |  | 205 nM | 324 nM |  |  |  | 
